By Ki is commonly meant the dissociation constant of the complex between target and ligand, obtained from inhibition or displacement.

This passage reports Ki, Ratio Ki and Activity results from ChEMBL document CHEMBL4177556, “Novel 5-HT7R antagonists, arylsulfonamide derivatives of (aryloxy)propyl piperidines: Add-on effect to the antidepressant activity of SSRI and DRI, and pro-cognitive profile” (Bioorg Med Chem, 2017).

Assay [1] concerns the target 5-hydroxytryptamine receptor 7 (Homo sapiens, UniProt P34969). The assay is described as follows: Displacement of [3H]-5-CT from human 5-HT7b receptor expressed in HEK293 cells after 1 hr by microbeta counting analysis. The class given is cell-based. The essentials: (§1)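 Membranes from stably transfected HEK293 or CHO-K1 cells, homogenized, centrifuged twice at 35,000g, with 15 min at 37 °C in between. Receptor-specific Tris-HCl buffers with MgCl2, plus EDTA, pargyline or ascorbate as applicable. Incubated 1 h at 37 °C (5-HT1A at room temperature), filtered, and bound radioactivity counted.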

Assay [2] concerns the target T1, 5-hydroxytryptamine receptor 1A (Homo sapiens, UniProt P08908).
T1 sequence (P08908 whole entry): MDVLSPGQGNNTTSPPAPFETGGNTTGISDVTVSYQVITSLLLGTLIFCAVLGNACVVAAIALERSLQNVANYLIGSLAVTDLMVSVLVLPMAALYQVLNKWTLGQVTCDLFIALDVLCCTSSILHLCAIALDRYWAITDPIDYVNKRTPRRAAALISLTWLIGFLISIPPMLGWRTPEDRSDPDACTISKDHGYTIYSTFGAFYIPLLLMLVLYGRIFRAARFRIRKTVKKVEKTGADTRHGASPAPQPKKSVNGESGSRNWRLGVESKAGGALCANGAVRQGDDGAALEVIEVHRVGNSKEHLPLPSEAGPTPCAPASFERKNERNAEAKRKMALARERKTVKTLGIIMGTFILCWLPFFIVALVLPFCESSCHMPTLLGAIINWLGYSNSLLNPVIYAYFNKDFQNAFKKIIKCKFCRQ
Briefly: Displacement of [3H]-8-OH-DPAT from human 5-HT1A receptor expressed in HEK293 or CHO-K1 cells after 1 hr by microbeta counting analysis. The class given is cell-based. An outline of the steps:
as §1
(In a radioligand displacement assay an active substance lowers the binding of a labelled ligand.)

The species entered for assay [3] is Homo sapiens. The assay is described as follows: Selectivity ratio of Ki for human 5-HT1A receptor to Ki for human 5-HT7b receptor.
The subject of assay [4] is Mus musculus. The assay is described as follows: Antidepressant-like activity in Swiss albino mouse assessed as decrease in immobility time at 10 mg/kg measured during last 4 mins of 6 mins test by forced swim test relative to control. The class given is functional. Details: scale not given: the % may be the effect or the level left. The essentials: (§2)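 Porsolt swim test in male Swiss albino mice (22–26 g), 7–10 per dose, each used once, run 09:00–14:00 by a blinded observer. Drugs in distilled water, i.p. at 10 ml/kg: escitalopram 30 min before test, others 60 min. Immobility scored during the last 4 min of a 6 min swim at 23–25 °C. One-way ANOVA with Bonferroni vs vehicle.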

The subject of assay [5] is Mus musculus. Briefly: Antidepressant-like activity in C57BL/6J mouse at 2.5 mg/kg measured during 6 mins session by tail suspension test. It is filed as functional, organism-based. An outline of the steps:
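Male C57BL/6J mice (22–26 g), 7–9 per group. Compound in distilled water, i.p. at 10 ml/kg, 60 min before test. Mice suspended by tail from a strain-gauge hook for 6 min. Struggling episodes, average event force and immobility (force below 0.20 N threshold) recorded automatically. One-way ANOVA with Bonferroni; mean ± SEM.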

The test system of assay [6] is Rattus norvegicus. The assay is described as follows: Cognitive enhancement effect in Sprague-Dawley rat memory impairment model assessed as reversal of natural forgetting impairment at 1 mg/kg, ip administered 30 mins prior to test measured after 24 hrs by novel object recognition test. It is filed as functional, organism-based. An outline of the steps: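 Male Sprague–Dawley rats (about 250 g), handled and acclimatized. Habituated to an open field arena (25 lx) for 5 min, 24 h before testing. Two 3-min trials (T1, T2) separated by a 24 h inter-trial interval. Drug given i.p. 30 min before T1. Object exploration video-tracked; discrimination index = (EB−EA)/(EA+EB).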

Assay [7] concerns Mus musculus. The assay is described as follows: Antidepressant-like activity in Swiss albino mouse assessed as decrease in immobility time at 1.25 mg/kg measured during last 4 mins of 6 mins test by forced swim test relative to control. The class given is functional. Details: scale not given: the % may be the effect or the level left. An outline of the steps:
as §2

The test system of assay [8] is Mus musculus. Briefly: Antidepressant-like activity in Swiss albino mouse assessed as decrease in immobility time at 2.5 mg/kg measured during last 4 mins of 6 mins test by forced swim test relative to control. It is filed as functional. Details: scale not given: the % may be the effect or the level left. An outline of the steps:
as §2

Assay [9] relates to Mus musculus. Briefly: Antidepressant-like activity in C57BL/6J mouse assessed as decrease in immobility time at 5 to 20 mg/kg measured during 6 mins session by tail suspension test. It is filed as functional, organism-based. An outline of the steps: (§3)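 C57BL/6J male mice (22–26 g), 7–9 per group. Escitalopram in distilled water, i.p. at 10 ml/kg, 30 min before test. Tail suspension on a strain gauge for 6 min, scoring fight force, episode count and immobility below a 0.20 N threshold. One-way ANOVA with Bonferroni.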

In assay [10] the test system is Mus musculus. The assay is described as follows: Antidepressant-like activity in C57BL/6J mouse assessed as increase in average force of fights at 20 mg/kg measured during 6 mins session by tail suspension test. It is filed as functional, organism-based. An outline of the steps:
as §3

In assay [11] the test system is Mus musculus. Briefly: Antidepressant-like activity in Swiss albino mouse assessed as decrease in immobility time at 0.625 mg/kg measured during last 4 mins of 6 mins test by forced swim test. The class given is functional, organism-based. The essentials:
as §2

Molecules are shown by their SMILES. The source made the active and inactive calls.

Sequence of 5-hydroxytryptamine receptor 7 (P34969 whole entry): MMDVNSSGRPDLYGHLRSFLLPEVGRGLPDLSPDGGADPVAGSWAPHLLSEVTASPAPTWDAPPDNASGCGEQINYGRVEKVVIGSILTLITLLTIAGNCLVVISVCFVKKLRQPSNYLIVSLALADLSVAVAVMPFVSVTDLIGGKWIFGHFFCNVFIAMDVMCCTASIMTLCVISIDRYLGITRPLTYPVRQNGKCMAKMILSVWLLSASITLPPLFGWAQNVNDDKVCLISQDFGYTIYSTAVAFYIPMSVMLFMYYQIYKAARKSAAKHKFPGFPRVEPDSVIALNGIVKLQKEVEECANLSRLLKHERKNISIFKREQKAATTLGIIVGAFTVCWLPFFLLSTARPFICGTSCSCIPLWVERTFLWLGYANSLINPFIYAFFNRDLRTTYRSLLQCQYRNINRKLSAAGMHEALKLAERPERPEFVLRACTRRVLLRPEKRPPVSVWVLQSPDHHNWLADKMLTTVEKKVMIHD

For `CC(C)c1ccccc1OCC(C)N1CCC(NS(=O)(=O)c2ccc(F)cc2)CC1` (stereo not drawn), the results for the Ki in [1] and in [2] were 74 nM and 1170 nM, respectively. Besides, the Ratio Ki in assay [3] stood at 16.
As to `CC(COc1ccccc1-c1ccccc1)N1CCC(NS(=O)(=O)c2cccc(Cl)c2)CC1` (stereo not drawn), the Ki worked out at 32 nM in [1] and 696 nM in assay [2]. The Ratio Ki in assay [3] is 22.
With `O=S(=O)(NC1CCN(CCCOc2ccccc2-c2ccccc2)CC1)c1ccc(F)cc1`, the inhibitory constant (Ki) in assay [1] was determined as 58 nM; in assay [2] it was 1840 nM. The Ratio Ki in [3] was found to be 32.
For `CC(C)c1ccccc1OCC(O)CN1CCC(NS(=O)(=O)c2ccc(F)cc2)CC1` (stereo not drawn) the same measures were 104 nM, 506 nM and 5.
For `O=S(=O)(NC1CCN(CC(O)COc2ccccc2-c2ccccc2)CC1)c1ccc(F)cc1` (stereo not drawn) the same measures were 59 nM, 1320 nM and 22.
Turning to `CC1CCN(CC[C@H]2CCCN2S(=O)(=O)c2cccc(O)c2)CC1`, the Activity in [4] was 31%. In addition, the result in [5] and in assay [6] was Active.
As to `CN(C)CCC[C@@]1(c2ccc(F)cc2)OCc2cc(C#N)ccc21` [ESCITALOPRAM], the Activity is reported as 27% in [7] and 34% in [8]. Moreover, the result in [9] and in assay [10] was Active. For the same molecule, in assay [11], the outcome was inactive.
